This sample holds only a part of the variants without activity.

Here are results for 37 variants from the RNAGym collection of RNA variant scans (doi:10.1126/science.aae0568).

First the molecules themselves.
B1: tRNA (parent)
chain: GUUCCGUUGGCGUAAUGGUAACGCGUCUCCCUCCUAAGGAGAAGACUGCGGGUUCGAGUCCCGUACGGAACG

The variants in this series derive from B1. In words: yeast fitness relative to wild type (ratio to wild type); higher = fitter; tRNA-Arg(CCU), competitive growth, 37 C, YPD. The procedure, abridged: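 Gene amplicons from the start population and from each of six end populations were read by 100-nucleotide paired-end sequencing. Those end populations came from pooled Saccharomyces cerevisiae strains carrying tRNA-Arg(CCU) gene variants at the native locus, competed in YPD at 37°C for 24 hours. Fitness relative to wild type was worked out from changes in genotype frequencies. Genotypes needed ≥ 100 starting reads, and estimates < 0.5 were set to 0.5.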
Turning to GUUCCGUUGGCGUAAUGGUAUCGCGUCUCCCUCCUAAGGAGAAGAAUGCGGGUUCGAGUCCUGUAUGGAACG [A21U C46A C62U C66U], the yeast fitness was not above 0.5.
Consider GUUCCGUUGGCGUAAUGGUAUCGCGUCUCCCUCGUAAGAAGAAGACUGCGGGUUCGGGUCUCGUACGGAACG [A21U C34G G39A A57G C61U], for which the yeast fitness is not above 0.5.
To GUUCCGUUGGCGUAAUGGUAUCGCGUCUCCCUCCUAAGGAGAAGACUGCGGGUUGGAGUCCCGUACGAACCG [A21U C55G G68A A70C] belongs not above 0.5.
To GUUCCGUUGGCGUAAUGGUAUCCCGUCUCCCUCCUAAGGAGAAGACUGCGGGUUCGAUUCCCGUGCAGAACG [A21U G23C G58U A65G G67A] belongs not above 0.5; to GUUCCGUUGGCGUAAUGGUAUCGCAUCUCCCUUCUAAGGAGAAGACUGCGGGUUCGUGCCCCGUACGGAACG [A21U G25A C33U A57U U59C], 0.562; to GUUCCGUUGGCGUAAUGGUAUCGCGUCUCCCUGCUAAGGACAAGACUGCGGGUUCGAGUCCCGUACGGAACG [A21U C33G G41C], not above 0.5.
To GUUCCGUUGGCGUAAUGGUAUCGCGUCUCCCUCCUAAGGAGAACACUGCGGGUUCGAGUCCCGUACGGAACG [A21U G44C] belongs 0.769; to GUUCCGUUGGCGUAAUGGUAUCGCGUCUCCCUCGUAAGAAGAAGACUGCGGGUUUGAGUCCCGUACGGAACG [A21U C34G G39A C55U], not above 0.5.
On to GUUCCGUUGGCGUAAUGGUAUCGCGUCUCCCUCCUAAGGAACAGACUGCGGGUUCGAGCCCCGUACGGUACG [A21U G41A A42C U59C A69U], for which the yeast fitness is not above 0.5.
To GUUCCGUUGGCGUAAUGGUAUCGCGUCUCCCUCCUAAAGAGAAGACUGCGGGUUCGAGUCCCGUACGGAACG [A21U G38A] belongs 0.682; to GUUCCGUUGGCGUAAUGGUAUCGCGUCUCCCUCGUAAGAAGAAGACUGCGGGUUUGAGUCGCGUACGGAACG [A21U C34G G39A C55U C61G], not above 0.5; to GUUCCGUUGGCGUAAUGGUAUCGCGUCUCCCUUCUAAGGAGAAGACUGCGGGUUCGAGUCCCGUACGGAACG [A21U C33U], 0.732.
To GUUCCGUUGGCGUAAUGGUAUCGCGUCUCCCUGCUAAGGAGAAGACUGCGGGUUCGAGUCCCGUACGGAACG [A21U C33G] belongs 0.731.
For the variant GUUCCGUUGGCGUAAUGGUAUCGCGUCUCCCUCUUAAGGAGAAGGCUGCAGGUUCGAGUCCCGUACGGAACG [A21U C34U A45G G50A], the yeast fitness is not above 0.5.
On to GUUCCGUUGGCGUAAUGGUAUCGCGUCUCCCUUCUAAGGAGAAGACUGAGGGUUUGAGUCCCGUACGGAACG [A21U C33U C49A C55U], for which the yeast fitness was not above 0.5.
For the variant GUUCCGUUGGCGUAAUGGUAUCGCGUCUCCCUCCUAAGGAGAAGACUGACGGUUCGCGUCCCGUAGGGAACG [A21U C49A G50C A57C C66G], the yeast fitness came to 0.561.
As to GUUCCGUUGGCGUAAUGGUAUCGCGUCUCCCUCCUAAGCAGAAGACUGCGGGUUCGAGUCCCGUACGGAACG [A21U G39C], the yeast fitness was 0.574.
As for GUUCCGUUGGCGUAAUGGUAUCGCGUCUCCCUCCUAAGGAGAAGACUGCGGGUUCGAGUCCAGUACAGGACG [A21U C62A G67A A69G], the figure is not above 0.5; as for GUUCCGUUGGCGUAAUGGUAUCGCGUCUCCCUCCUAAGGAGAAGACUGACGGUUCGAGUCCCGUACGGAACG [A21U C49A G50C], not above 0.5; as for GUUCCGUUGGCGUAAUGGUAUCGCGUCUCCCUCCUAAGGAAAAGACUGCGGGUUCGAGUCCCGUACGGAACG [A21U G41A], 0.727.
Turning to GUUCCGUUGGCGUAAUGGUAUCGCGUCUCCCUCCUAAGGACAAGACUGCGGGUUCGAGUCCCGUACGGAACG [A21U G41C], the yeast fitness came to 0.715.
As for GUUCCGUUGGCGUAAUGGUAUCGCGUCUCCCUCCUAAGGAGAAGACUGCGGGUUUGAGUCCCGUCCGGAACG [A21U C55U A65C], the figure is not above 0.5.
As for GUUCCGUUGGCGUAAUGGUAUCGCGUCUCCCUCCUAAGGAGAAGACUGCGGGUUCGAGUUCCGUACGGAACG [A21U C60U], the figure is 0.584; as for GUUCCGUUGGCGUAAUGGUAUCGCAUCUACCUCCUGAGGAGAAGAAUGCGGGUUAGAGUCCCGUACGGAACG [A21U G25A C29A A36G C46A C55A], not above 0.5.
As for GUUCCGUUGGCGUAAUGGUAUCGCGUCUCCCUCCUAAGGAGAAGACUGCGAGUUCGAGUCCCGUACGGAACG [A21U G51A], the figure is 0.751; as for GUUCCGUUGGCGUAAUGGUAUCGCGUCUCCCUCCUAAGGAGAAGACUGCGCGUUCGAGUCCCGUACGGAACG [A21U G51C], not above 0.5; as for GUUCCGUUGGCGUAAUGGUAUCGCGUCUCCCUCUAAAGAAGAAGACUGCGGGUUCGAGUCCCGUACGGAACG [A21U C34U U35A G39A], 0.594.
With GUUCCGUUGGCGUAAUGGUAUCGCCUCUCCCUCCUAAGGAGAAGACUGCGGGUUCGAGUCCCGUACGGAACG [A21U G25C], the yeast fitness came out at 1.08.
In the case of GUUCCGUUGGCGUAAUGGUAUCGCGUCUCCCUCCUAAGGAGAAGACUGCGGGUUCGAGUCCCGUAGGGAACG [A21U C66G], the yeast fitness came out at 0.513.
To GUUCCGUUGGCGUAAUGGUAUCGCGUCUCCCUCCUAAGGAGAAGACUGCGGGUUUAAGUCCCGUACGGAACG [A21U C55U G56A] belongs 0.567.
To GUUCCGUUGGCGUAAUGGUAUCGCGUCUCCCUUCUAAGGAGAUGACUGGCGGUUCGAGUCUCGUAUGGAACG [A21U C33U A43U C49G G50C C61U C66U] belongs not above 0.5; to GUUCCGUUGGCGUAAUGGUAUCGCGUCUCCCUCGUAAGGAGAAGACUGCGGGUUCGAGUCCCGAACGGAACG [A21U C34G U64A], not above 0.5.
To GUUCCGUUGGCGUAAUGGUAUCGCGUCUCCCUCCUAAGGAGAAGACUCCGGGUUCGAGUCCCAUACGGAACG [A21U G48C G63A] belongs not above 0.5; to GUUCCGUUGGCGUAAUGGUAUCGCCUCUCCCUCCUAAGGAGAGGACUGCGGGUUCGAGUCCCGUGCGGAACG [A21U G25C A43G A65G], 0.609; to GUUCCGUUGGCGUAAUGGUAUCGCGUCUCCCUCCUAAGGAGAAGACUGCGGGUUUGAGUCCCGUACGCAACG [A21U C55U G68C], not above 0.5.
GUUCCGUUGGCGUAAUGGUAUCCUGUCUCCCUCCUAAGGAGAAGACUGCGGGUUCGAGUCCCGUACGGAACG [A21U G23C C24U]: the yeast fitness is 0.658.
To GUUCCGUUGGCGUAAUGGUAUCGCAUCUCCCUCCUAAGGAGAAGACUGCGGGUUCGAGUCCCGUACGGCACG [A21U G25A A69C] belongs 0.605.
